Structures are written as SMILES. The source made the active and inactive calls. No cut-off for these calls is given here.

The test system of data set [1] is A549/TR. Kind of data set: Induction of apoptosis in human A549/TR cells expressing NQO1 assessed as necrotic cells at 1 uM after 24 hrs by Annexin V-FITC/propidium iodide based flow cytometric analysis (reference value: 3.91%). It counts as functional. In a few lines:
(§1)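 A549/Taxol cells exposed 24 h to 1, 5 or 10 µM. The 10 µM arms included pretreatment with 50 µM dicoumarol or 10 mM N-acetylcysteine. Cells stained with Annexin V-FITC and propidium iodide, and populations quantified by flow cytometry.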

Data set [2] can be described thus: Toxicity in nude mouse xenografted with human A549/TR cells expressing NQO1 at 15 to 30 mg/kg, iv treated every other day for 3 weeks measured every day. Particulars: in vivo, 504 h. It counts as organism-based. In a few lines:
(§2)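 A549/Taxol xenograft nude mice dosed by tail-vein injection at 15 or 30 mg/kg every other day for three weeks; saline vehicle group. Afterwards mice were euthanized, major organs H&E stained, and blood taken for biochemistry (TP, ALB, GLB, AST, BUN, LDH); tumor tissue assayed for ROS and GSH.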

Data set [3] concerns A549/TR. Kind of data set: Antitumor activity against human A549/TR cells expressing NQO1 xenografted in nude mouse assessed as tumor volume at 30 m/kg, iv treated every other day for 3 weeks measured every day relative to control. Type of data set: functional. In short, it runs like this:
(§3)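 A549/Taxol tumor-bearing nude mice dosed by tail-vein injection every other day for three weeks (15 or 30 mg/kg; Taxol reference 2 mg/kg; vehicle controls). Tumor volume followed over treatment, tumors weighed at end, body weight monitored. Tumor sections stained with H&E for necrosis and karyorrhexis.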
Background: A xenograft is tissue or cells of one species grown in another, often human tumour cells in immunodeficient mice.

The test system of data set [4] is A549/TR. Kind of data set: Induction of apoptosis in human A549/TR cells expressing NQO1 at 10 uM treated post NAC addition and measured after 24 hrs by Annexin V-FITC/propidium iodide based flow cytometric analysis. Type of data set: functional, cell-based. For orientation: In flow cytometry, cells or beads pass a laser one at a time.
Data set [5] is described as follows: Nephrotoxicity in nude mouse xenografted with human A549/TR cells expressing NQO1 assessed as blood urea nitrogen level at 15 to 30 mg/kg, iv treated every other day for 3 weeks […]. Particulars: in vivo, 504 h. It counts as toxicity, organism-based. In a few lines:
as §2

Data set [6] can be described thus: Nephrotoxicity in nude mouse xenografted with human A549/TR cells expressing NQO1 at 15 to 30 mg/kg, iv treated every other day for 3 weeks by hematoxylin and eosin staining based optical microscopic analysis. It counts as toxicity, organism-based. Particulars: in vivo, 504 h. In a few lines: as §2
Data set [7] has as its system A549/TR. Description: Induction of apoptosis in human A549/TR cells expressing NQO1 assessed as late apoptotic cells at 10 uM after 24 hrs by Annexin V-FITC/propidium iodide based flow cytometric analysis (reference value: 2.49%). It counts as functional. In a few lines:
as §1

For data set [8], the system named is MIA PaCa-2. Kind of data set: Cytotoxicity against human MIAPaCa2 cells expressing NQO1 assessed as reduction in cell viability after 72 hrs by MTT assay. The conditions noted are these: MIA PaCa-2, 72 h. Type of data set: functional, cell-based. In a few lines:
(§4)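 MTT viability assay. Cells seeded at 1 x 10^4 cells/mL and attached overnight. Exposed to compound at 1–100 µM for 4 h, then medium replaced. Incubated 72 h at 37 °C, 5% CO2. MTT added for 4 h, formazan dissolved in DMSO, absorbance read at 560 nm. IC50 determined from at least three technical replicates. For DIC/NAC lines, A549/Taxol cells pretreated with 50 µM dicoumarol or 10 mM N-acetylcysteine.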

The nature of data set [9]: Cardiotoxicity in nude mouse xenografted with human A549/TR cells expressing NQO1 assessed as lactate dehydrogenase level at 15 to 30 mg/kg, iv treated every other day for 3 weeks by hematoxylin and eosin staining based optical microscopic analysis. It counts as toxicity, organism-based. Particulars: in vivo, 504 h. In a few lines:
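Nude mice bearing A549/Taxol xenografts given saline, 15 or 30 mg/kg by tail-vein injection every other day, or Taxol 2 mg/kg, for 3 weeks. Mice then euthanized. Major organs examined by H&E staining. Blood collected for biochemistry: TP, ALB, GLB, AST, BUN, LDH.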

In data set [10] the test system is Mus musculus. Description: Induction of ROS generation in nude mouse xenografted with human A549/TR cells expressing NQO1 at 15 to 30 mg/kg, iv treated every other day for 3 weeks by DCFH-DA staining based flow cytometric analysis. It counts as functional, organism-based.
The subject of data set [11] is A549/TR. Kind of data set: Induction of apoptosis in human A549/TR cells expressing NQO1 assessed as increase in cleaved p53 level up to 10 uM treated post NAC addition by Western blot analysis. Type of data set: functional, cell-based. In a few lines: (§5)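 A549/Taxol cells treated with graded concentrations up to 10 µM, with or without pretreatment with 50 µM dicoumarol or 10 mM N-acetylcysteine. Cells then harvested, washed in cold PBS and trypsinized. Lysates probed by Western blot for cleaved PARP and p53.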
For orientation: A western blot detects proteins with antibodies after separation by electrophoresis.

Data set [12] deals with NAD(P)H dehydrogenase [quinone] 1 (Homo sapiens) (UniProt P15559). Description: Substrate activity at recombinant human NQO1 assessed as induction of DNA damage at 10 uM after 2 hrs by propidium iodide staining based laser scanning confocal microscopic analysis. In a few lines: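 Comet assay in A549/Taxol cells exposed 2 h to compound (10 µM) or 2 mM H2O2, with or without DIC or NAC pretreatment; comet tail lengths measured in arbitrary units.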

The test system of data set [13] is A549/TR. Kind of data set: Induction of apoptosis in human A549/TR cells expressing NQO1 assessed as early apoptotic cells at 10 uM treated post DIC addition and measured after 24 hrs by Annexin V-FITC/propidium iodide based flow cytometric analysis (reference value: 0.43%). It counts as functional. In a few lines:
as §1

The subject of data set [14] is A549/TR. Description: Induction of apoptosis in human A549/TR cells expressing NQO1 assessed as necrotic cells at 10 uM treated post NAC addition and measured after 24 hrs by Annexin V-FITC/propidium iodide based flow cytometric analysis (reference value: 3.91%). It counts as functional. In short, it runs like this:
as §1

Data set [15] relates to A549/TR. Description: Antitumor activity against human A549/TR cells expressing NQO1 xenografted in nude mouse assessed as increase in large areas of necrosis at 15 to 30 mg/kg, iv treated every other day for 3 weeks by hematoxylin and eosin staining based optical microscopic analysis. It counts as functional, organism-based. In short, it runs like this: as §3
Data set [16] concerns A549/TR. Kind of data set: Induction of apoptosis in human A549/TR cells expressing NQO1 assessed as early apoptotic cells at 1 uM after 24 hrs by Annexin V-FITC/propidium iodide based flow cytometric analysis (reference value: 0.43%). It counts as functional. In a few lines:
as §1

The subject of data set [17] is NCI-H596. Kind of data set: Cytotoxicity against NQO1 deficient human NCI-H596 cells assessed as reduction in cell viability after 72 hrs by MTT assay. Type of data set: cell-based. Particulars: NCI-H596, 72 h. In short, it runs like this: as §4
The test system of data set [18] is A549/TR. Description: Induction of apoptosis in human A549/TR cells expressing NQO1 assessed as increase in cleaved PARP level up to 10 uM treated post NAC addition by Western blot analysis. Type of data set: functional, cell-based. In short, it runs like this: as §5

NAD(P)H dehydrogenase [quinone] 1 (Homo sapiens), sequence (P15559 whole entry): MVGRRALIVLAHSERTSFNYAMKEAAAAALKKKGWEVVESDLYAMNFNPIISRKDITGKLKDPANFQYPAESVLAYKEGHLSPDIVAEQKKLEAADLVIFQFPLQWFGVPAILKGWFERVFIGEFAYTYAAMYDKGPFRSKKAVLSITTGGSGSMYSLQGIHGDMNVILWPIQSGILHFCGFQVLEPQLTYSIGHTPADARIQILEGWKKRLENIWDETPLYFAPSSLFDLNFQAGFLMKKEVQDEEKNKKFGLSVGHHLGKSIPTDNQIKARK

In general, T/C refers to the ratio of treated to control. By IC50 is commonly meant the concentration that gives 50% inhibition. Consider `N#Cc1nc2c(nc1C#N)-c1cc(F)c(F)cc1C2=O`, for which the Activity in data set [1] is 7.16%; in data set [2], “Non-Toxic”; in [5], “Non-Toxic”; in data set [6], “Non-Toxic”; in [7], 8.09%; in data set [9] it was “Non-Toxic”. Also, the Activity in data set [13] was determined as 7.01%; in [14] it was 6.53%; in data set [16], 15.91%. The T/C in [3] is reported as 25.9%. The outcome in data set [4] was inactive. Also, the IC50 in [8] turned out to be 4.5 µM; in data set [17], 19.1 µM. The outcome in data set [10], in data set [11], in data set [12], in [15] and in [18] was Active.

The values above are taken from ChEMBL document CHEMBL4411270, “Discovery of Nonquinone Substrates for NAD(P)H: Quinone Oxidoreductase 1 (NQO1) as Effective Intracellular ROS Generators for the Treatment of Drug-Resistant Non-Small-Cell Lung Cancer” (J Med Chem, 2018).
